Assay results taken from ChEMBL document CHEMBL1134835, “Analogues of prazosin that bear a benextramine-related polyamine backbone exhibit different antagonism toward alpha1-adrenoreceptor subtypes” (J Med Chem, 2001).

Legend:
[1] = molecular target: T1, Alpha-1A adrenergic receptor (Rattus norvegicus) (UniProt P43140)
T1 sequence (whole entry): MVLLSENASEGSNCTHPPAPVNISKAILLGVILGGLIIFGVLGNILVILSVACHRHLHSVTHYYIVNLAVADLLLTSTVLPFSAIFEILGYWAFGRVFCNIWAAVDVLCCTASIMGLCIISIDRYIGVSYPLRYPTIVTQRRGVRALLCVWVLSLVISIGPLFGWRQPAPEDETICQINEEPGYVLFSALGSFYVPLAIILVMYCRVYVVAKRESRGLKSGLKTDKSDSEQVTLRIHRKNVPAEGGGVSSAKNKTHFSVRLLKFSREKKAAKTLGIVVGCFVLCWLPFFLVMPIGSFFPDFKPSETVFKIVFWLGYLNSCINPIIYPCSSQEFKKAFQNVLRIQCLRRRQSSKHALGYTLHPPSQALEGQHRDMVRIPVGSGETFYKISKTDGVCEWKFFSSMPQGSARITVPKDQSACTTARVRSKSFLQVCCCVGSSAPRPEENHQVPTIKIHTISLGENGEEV

[2] = molecular target: T2, Alpha-1B adrenergic receptor (Rattus norvegicus) (UniProt P15823); settings: Spleen
T2 sequence (whole entry): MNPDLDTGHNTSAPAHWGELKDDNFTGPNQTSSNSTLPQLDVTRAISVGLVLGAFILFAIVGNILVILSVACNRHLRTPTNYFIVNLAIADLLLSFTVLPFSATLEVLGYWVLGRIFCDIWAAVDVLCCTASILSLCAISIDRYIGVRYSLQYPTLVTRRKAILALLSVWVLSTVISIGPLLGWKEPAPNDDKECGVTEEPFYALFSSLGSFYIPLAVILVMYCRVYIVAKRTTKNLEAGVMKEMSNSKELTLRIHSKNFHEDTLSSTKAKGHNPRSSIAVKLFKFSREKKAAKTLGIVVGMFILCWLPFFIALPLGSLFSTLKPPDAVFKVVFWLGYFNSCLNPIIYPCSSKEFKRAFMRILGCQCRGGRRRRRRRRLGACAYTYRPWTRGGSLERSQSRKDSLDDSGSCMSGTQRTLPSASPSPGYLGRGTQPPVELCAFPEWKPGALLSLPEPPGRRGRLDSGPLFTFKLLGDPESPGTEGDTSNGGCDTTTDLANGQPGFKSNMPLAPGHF

[3] = molecular target: T3, Alpha-1D adrenergic receptor (Rattus norvegicus) (UniProt P23944); settings: Thoracic aorta
T3 sequence (whole entry): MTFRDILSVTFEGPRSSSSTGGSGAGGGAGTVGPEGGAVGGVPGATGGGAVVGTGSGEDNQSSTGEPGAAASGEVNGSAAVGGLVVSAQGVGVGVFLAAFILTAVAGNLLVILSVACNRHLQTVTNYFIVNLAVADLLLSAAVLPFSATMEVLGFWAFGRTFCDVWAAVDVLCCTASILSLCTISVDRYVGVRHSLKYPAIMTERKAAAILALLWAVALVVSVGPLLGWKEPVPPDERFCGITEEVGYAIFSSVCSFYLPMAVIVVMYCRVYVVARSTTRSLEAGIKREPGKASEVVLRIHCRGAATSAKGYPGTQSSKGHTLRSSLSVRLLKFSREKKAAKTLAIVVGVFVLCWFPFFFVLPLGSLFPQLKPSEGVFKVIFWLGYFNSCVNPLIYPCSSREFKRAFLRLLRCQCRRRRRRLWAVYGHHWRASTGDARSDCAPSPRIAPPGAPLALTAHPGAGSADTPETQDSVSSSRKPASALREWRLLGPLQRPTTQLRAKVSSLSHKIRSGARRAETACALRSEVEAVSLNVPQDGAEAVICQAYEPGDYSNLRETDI

[4] = molecular target: T4, Alpha-1A adrenergic receptor (Rattus norvegicus, UniProt P43140); assay: Antagonist affinity [non competitive (irreversible)] at alpha-1A-adrenoceptors on isolated prostatic Vas deferens from rat; assay type: functional
T4 sequence (P43140 whole entry): T1 sequence (whole entry)
In short: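 Rat vas deferens prostatic portion, equilibrated 60 min with washes every 15 min, primed twice with 10 µM noradrenaline, then a basal noradrenaline concentration-response curve (solutions with 0.05% Na₂S₂O₅). Antagonist 30 min, then 30 min washing, then a new curve. Maximal-response decrease expressed as % of control; IC50 read graphically from % inhibition vs log molar concentration, given as pIC50 ± SE.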

[5] = molecular target: T5, Alpha-1B adrenergic receptor (Rattus norvegicus, UniProt P15823); assay: Antagonist affinity [non competitive (irreversible)] at alpha-1B-adrenoceptors on isolated spleen from rat; assay type: functional, tissue-based
T5 sequence (P15823 whole entry): T2 sequence (whole entry)
In short: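 Isolated rat spleen contracted by (-)-phenylephrine, measured isometrically. Cumulative curves run at 30 min intervals, the second taken as control. Antagonist incubated 30 min, washed 30 min, then a new curve. Loss of maximal response expressed as % of control; IC50 estimated from % inhibition vs log molar concentration plots, reported as pIC50 ± SE of n experiments.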

Row | pKb [1] | pKb [2] | pKb [3] | IC50 [4] [µM] | IC50 [5] [µM] | SMILES
1 | 7.87 | 7.84 | 7.46 | – | – | COc1cccc(C(=O)N2CCN(c3nc(N)c4cc(OC)c(OC)cc4n3)CC2)c1
2 | 7.74 | 6.8 | 7.94 | – | – | COc1cc2nc(N3CCN(C(=O)c4ccccc4CNCCCCCCNCCCCCCNCCCCCCNCc4ccccc4C(=O)N4CCN(c5nc(N)c6cc(OC)c(OC)cc6n5)CC4)CC3)nc(N)c2cc1OC
3 | 7.34 | 6.77 | 7.76 | – | – | COc1cc2nc(N3CCN(C(=O)c4ccccc4OC)CC3)nc(N)c2cc1OC
4 | 7.59 | 6.95 | 8.38 | – | – | COc1cc2nc(N3CCN(C(=O)c4ccc(C=O)cc4)CC3)nc(N)c2cc1OC
5 | 7.66 | 7.44 | 8.86 | – | – | COc1cc2nc(N3CCN(C(=O)c4ccccc4)CC3)nc(N)c2cc1OC
6 | 6.94 | 6.5 | 7.56 | – | – | COc1cc2nc(N3CCN(C(=O)c4ccccc4C=O)CC3)nc(N)c2cc1OC
7 | 7.43 | 7.45 | 8.31 | – | – | COc1cc2nc(N3CCN(C(=O)c4ccc(C(F)(F)F)cc4)CC3)nc(N)c2cc1OC
8 | 6.97 | 7.16 | 7.47 | – | – | COc1cc2nc(N3CCN(C(=O)c4ccc(CNCCCCCCNCCCCCCNCCCCCCNCc5ccc(C(=O)N6CCN(c7nc(N)c8cc(OC)c(OC)cc8n7)CC6)cc5)cc4)CC3)nc(N)c2cc1OC
9 | 8.49 | 8.12 | 9.12 | – | – | COc1cc2nc(N3CCN(C(=O)c4cccc(C)c4)CC3)nc(N)c2cc1OC
10 | 8.53 | 7.56 | 7.9 | – | – | COc1cc2nc(N(C)CCCCCCN(C)C(=O)c3ccc(CNCCCCCCNCCCCCCNCCCCCCNCc4ccc(C(=O)N(C)CCCCCCN(C)c5nc(N)c6cc(OC)c(OC)cc6n5)cc4)cc3)nc(N)c2cc1OC
11 | – | – | – | 4.68 | 2.14 | COc1cc2nc(N(C)CCCCCCN(C)C(=O)c3ccc(CNCCCCCCNCCSSCCNCCCCCCNCc4ccc(C(=O)N(C)CCCCCCN(C)c5nc(N)c6cc(OC)c(OC)cc6n5)cc4)cc3)nc(N)c2cc1OC
12 | 8.17 | 7.22 | 8.47 | – | – | COc1cc2nc(N(C)CCCCCCN(C)C(=O)c3ccccc3CNCCCCCCNCCCCCCNCCCCCCNCc3ccccc3C(=O)N(C)CCCCCCN(C)c3nc(N)c4cc(OC)c(OC)cc4n3)nc(N)c2cc1OC
13 | 7.49 | 7.16 | 8.38 | – | – | COc1cc2nc(N3CCN(C(=O)c4cccc(C(F)(F)F)c4)CC3)nc(N)c2cc1OC
14 | 8.46 | 7.74 | 8.98 | – | – | COc1ccc(C(=O)N2CCN(c3nc(N)c4cc(OC)c(OC)cc4n3)CC2)cc1
15 | – | – | – | 0.0457 | 1.74 | COc1cc2nc(N(C)CCCCCCN(C)C(=O)c3cccc(CNCCCCCCNCCSSCCNCCCCCCNCc4cccc(C(=O)N(C)CCCCCCN(C)c5nc(N)c6cc(OC)c(OC)cc6n5)c4)c3)nc(N)c2cc1OC
16 | 8.48 | 7.41 | 9.3 | – | – | COc1cc2nc(N(C)CCCCCCN(C)C(=O)c3cccc(CNCCCCCCNCCCCCCNCCCCCCNCc4cccc(C(=O)N(C)CCCCCCN(C)c5nc(N)c6cc(OC)c(OC)cc6n5)c4)c3)nc(N)c2cc1OC
17 | 7.79 | 6.92 | 8.07 | – | – | COc1cc2nc(N3CCN(C(=O)c4cccc(C=O)c4)CC3)nc(N)c2cc1OC
18 | 7.29 | 6.5 | 7.43 | – | – | COc1cc2nc(N3CCN(C(=O)c4cccc(CNCCCCCCNCCCCCCNCCCCCCNCc5cccc(C(=O)N6CCN(c7nc(N)c8cc(OC)c(OC)cc8n7)CC6)c5)c4)CC3)nc(N)c2cc1OC
19 | 6.97 | 7.33 | 7.99 | – | – | COc1cc2nc(N3CCN(C(=O)c4ccccc4C)CC3)nc(N)c2cc1OC
20 | – | – | – | 2 | 41.7 | COc1cc2nc(N3CCN(C(=O)c4ccc(CNCCCCCCNCCSSCCNCCCCCCNCc5ccc(C(=O)N6CCN(c7nc(N)c8cc(OC)c(OC)cc8n7)CC6)cc5)cc4)CC3)nc(N)c2cc1OC
21 | – | – | – | 3.89 | 55 | COc1cc2nc(N3CCN(C(=O)c4cccc(CNCCCCCCNCCSSCCNCCCCCCNCc5cccc(C(=O)N6CCN(c7nc(N)c8cc(OC)c(OC)cc8n7)CC6)c5)c4)CC3)nc(N)c2cc1OC
22 | – | – | – | 1.86 | 1.86 | COc1cc2nc(N(C)CCCCCCN(C)C(=O)c3ccccc3CNCCCCCCNCCSSCCNCCCCCCNCc3ccccc3C(=O)N(C)CCCCCCN(C)c3nc(N)c4cc(OC)c(OC)cc4n3)nc(N)c2cc1OC
23 | 6.43 | 6.55 | 8.31 | – | – | COc1cc2nc(N3CCN(C(=O)c4ccccc4C(F)(F)F)CC3)nc(N)c2cc1OC
24 | – | – | – | 5.01 | 5.13 | COc1cc2nc(N3CCN(C(=O)c4ccccc4CNCCCCCCNCCSSCCNCCCCCCNCc4ccccc4C(=O)N4CCN(c5nc(N)c6cc(OC)c(OC)cc6n5)CC4)CC3)nc(N)c2cc1OC
25 | 7.96 | 7.67 | 8.91 | – | – | COc1cc2nc(N3CCN(C(=O)c4ccc(C)cc4)CC3)nc(N)c2cc1OC
26 | 8.99 | – | 9.71 | – | – | COc1cc2nc(N3CCN(C(=O)c4ccco4)CC3)nc(N)c2cc1OC
